Assay outcomes deposited in PubChem BioAssay by several laboratories.
Granule exo inh: blocks lytic granule exocytosis. TALL-104 LAMP-1 surface exposure, flow cytometry; cells stimulated with thapsigargin and PMA. inhibition, % at 10 µM. hit rate 0.66% among 360,000. AID 651702;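 active = inhibition above about 55%, limit read from the data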
TbMetRS inhib: Trypanosoma brucei MetRS inhibition; hit rate 0.4% among 360,000; inhibition, % at 11.9 µM; purified T. brucei MetRS, ATP depletion, Kinase-Glo luminescence;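 active = inhibition above a per-plate cutoff of the control wells' mean inhibition plus 3 SD, cut at about 5.5% in these data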
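Material: parasite MetRS enzyme / Replication: singlicate, one well per compound / Signal: luminescence of leftover ATP / Schedule: 2 h aminoacylation at 25 °C after 15 min preincubation / Medium: HEPES-MgCl2-KCl buffer plus DTT, spermine, BSA, pyrophosphatase / Doses: 11.9 µM single point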
MC4R antagonist: blocks human MC4R cAMP signaling | P32245 | MC4R-expressing cells, MTII-stimulated cAMP, LANCE TR-FRET | inhibition, % at 6.5 µM | hit rate 0.48% among 360,000;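 active = inhibition above its plate's cutoff, the mean of tested wells on that plate plus 3 SD, cut at about 29% in these data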
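System – human MC4R-expressing U2OS cells · Also added – Melanotan II · Dosing – one concentration, 6.5 µM nominal · Timing – 30-min compound, 1-h challenge, 1-h detection, room temperature · Measured by – Eu-cAMP/anti-cAMP TR-FRET, emission 671 nm · Replicates – singlicate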
ABCB6 inh MLPCN: inhibitors of human ABC transporter ABCB6; Q9NP58; K562-ABCB6 porphyrin accumulation, flow cytometry, 1 h; active compounds read low; fluorescence ratio to DMSO, % at 10 µM; hit rate 0.19% among 360,000; AID 602162;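 active = fluorescence ratio to DMSO below 75%, the collection mean minus 3 SD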;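 note: signal is porphyrin accumulated inside mitochondria; lower ratio means ABCB6 inhibition with less porphyrin fluorescence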
Target sequence (Q9NP58 whole entry, looked up): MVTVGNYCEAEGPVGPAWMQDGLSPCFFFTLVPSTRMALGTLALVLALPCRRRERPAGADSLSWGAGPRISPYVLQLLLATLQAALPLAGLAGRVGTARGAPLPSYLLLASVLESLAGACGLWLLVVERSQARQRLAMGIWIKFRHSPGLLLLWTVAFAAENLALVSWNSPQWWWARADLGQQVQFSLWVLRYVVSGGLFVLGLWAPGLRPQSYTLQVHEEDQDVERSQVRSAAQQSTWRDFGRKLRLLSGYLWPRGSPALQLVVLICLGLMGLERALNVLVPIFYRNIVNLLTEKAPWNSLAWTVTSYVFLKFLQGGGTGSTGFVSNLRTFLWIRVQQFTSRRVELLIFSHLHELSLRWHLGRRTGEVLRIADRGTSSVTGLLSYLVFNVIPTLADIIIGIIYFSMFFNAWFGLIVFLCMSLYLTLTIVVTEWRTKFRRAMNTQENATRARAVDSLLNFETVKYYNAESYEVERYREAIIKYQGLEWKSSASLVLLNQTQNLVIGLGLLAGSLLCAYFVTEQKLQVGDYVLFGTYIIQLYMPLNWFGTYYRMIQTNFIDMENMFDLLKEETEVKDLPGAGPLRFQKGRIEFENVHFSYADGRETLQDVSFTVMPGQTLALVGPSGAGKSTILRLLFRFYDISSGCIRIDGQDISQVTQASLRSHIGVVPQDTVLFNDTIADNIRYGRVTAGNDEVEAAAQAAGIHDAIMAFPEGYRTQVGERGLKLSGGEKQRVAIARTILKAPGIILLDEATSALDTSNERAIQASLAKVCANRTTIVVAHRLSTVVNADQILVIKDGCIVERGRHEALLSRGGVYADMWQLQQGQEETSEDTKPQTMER
MC4R barr agon: human MC4R agonism via beta-arrestin. U2OS MC4R beta-arrestin complementation, luminescence; percent of melanotan II response, DMSO zero. activation, % at 8.9 µM. hit rate 0.98% among 360,000;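 active = activation above a per-plate cutoff, the mean activation of sample wells on that plate plus 3 SD, cut at about 8% in these data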
hiPSC survival: hiPSC single-cell survival enhancement | ATPlite luminescence; 100% = ROCK inhibitor wells, 0% = DMSO | survival enhancement, % at 20 µM | hit rate 0.044% among 360,000 | AID 602274; in the data active = survival enhancement above about 18%;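 note: cells exposed to compounds for 16 hours before the ATP read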
Granule exo CP1: blocks lytic granule exocytosis. shares compounds with Granule exo inh. TALL-104 cells, LAMP-1 externalization, flow cytometry; stimulated with PMA plus thapsigargin. inhibition, % at 10 µM. hit rate 11% among 1,500. AID 651954; in the data active = inhibition above about 60%
Large screens that a line does not name were inactive (follow-up assays come after a bar, where shown). Only some compounds are listed: those with a hit (about 2.6% of all), similar ones and a draw of the others.

Nc1nonc1-n1nnc(C(=O)N/N=C/c2ccc3c(c2)OCO3)c1-c1ccccc1	none
COc1ccc(NC(=O)CC2Nc3cccc4cccc(c34)NC2=O)cc1 (centres undefined)	Granule exo inh 61 | Granule exo CP1 inactive
Cc1nn(-c2ccc(Cl)cc2)c(=O)c2ccccc12	none
COc1cccc(NC(=O)Nc2nc(-c3ccc(OC)c(OC)c3)cs2)c1	Granule exo inh 78, MC4R barr agon 19 | Granule exo CP1 87
C=CCn1c(-c2cc(-c3ccccc3)sc2N)n[nH]c1=S	none
COc1ccccc1N1C(=O)CC(Sc2n[nH]c(-c3cccc(C)c3)n2)C1=O (centres undefined)	Granule exo inh 59 | Granule exo CP1 inactive
CCn1c2ccccc2c2cc(NC(=O)c3ccc(=O)oc3)ccc21	Granule exo inh 78 | Granule exo CP1 inactive
COc1cccc(C(=O)CSc2nnc(-c3cc(OC)cc(OC)c3)o2)c1	none
O=C(N/N=C/c1ccc[nH]1)c1ccc(Cl)cc1	none
Fc1cccc(CCN2CCNC[C@@H]2CC2CCCCC2)c1	Granule exo inh 62 | Granule exo CP1 inactive
COc1ccc(CN(C)CC2CCCN(CCc3ccc(F)cc3)C2)cc1OC (centres undefined)	Granule exo inh 60 | Granule exo CP1 inactive
COc1ccc(OCCOC(=O)c2nc3nccc(C)n3n2)cc1	Granule exo inh 58 | Granule exo CP1 inactive
Cc1[nH]c2ccccc2c1C(c1ccccn1)N1CCC(C(N)=O)CC1 (centres undefined)	Granule exo inh 57 | Granule exo CP1 inactive
CN1CCN(S(=O)(=O)c2cccc(C(=O)Nc3cc(Cl)ccc3N3CCOCC3)c2)CC1	none
CCc1ccc(S(=O)(=O)Nc2cc(SCC(=O)O)c(O)c3ccccc23)cc1	Granule exo inh 67 | Granule exo CP1 inactive
Cc1ccc2nc(N(CCCN(C)C)C(=O)c3cc(-c4cccs4)nc4ccccc34)sc2c1	Granule exo inh 72, MC4R barr agon 9.2 | Granule exo CP1 inactive
CCOc1cc(/C=C(/C#N)c2nc3ccccc3[nH]2)ccc1Oc1ccc([N+](=O)[O-])cn1	none
CCOC(=O)C1=C(C)N(C[C@@H]2CC[C@@H](Cc3ccc(-c4ccccc4)cc3)O2)C(=O)NC1c1ccc(SCc2ccco2)c([N+](=O)[O-])c1 (some centres undefined)	none
O=C(CN1C(=O)C(=O)c2ccccc21)c1ccc(Cl)cc1	Granule exo inh 63 | Granule exo CP1 inactive
O=C(O)CSc1cc(NS(=O)(=O)c2cccc([N+](=O)[O-])c2)c2ccccc2c1O	Granule exo inh 75 | Granule exo CP1 inactive
CCn1nc(C)cc1-c1nnc(SCC(=O)Nc2ccccc2)n1CCCOC	none
CCOc1cccc(CN(C)CC2CCCN(CCc3ccc(Cl)cc3)C2)c1O (centres undefined)	Granule exo inh 76 | Granule exo CP1 inactive
COc1cc(/C=C2\C=CC(=O)O2)cc(OC)c1	none
CCCc1cc(CN2CCOCC2)c(O)c(CN2CCOCC2)c1O	Granule exo inh 79 | Granule exo CP1 inactive
COc1ccccc1NC(=O)C(C)N1C(=O)C2CCCCC2C1=O (centres undefined)	none
Cn1c(N)c(C(=O)CSc2nnc(Cc3cccs3)n2C2CC2)c(=O)n(C)c1=O	none
Cc1ccc2cc(NC(=O)C3(C)CCN3CC(C)C)ccc2n1 (centres undefined)	none
CCCCNC(=S)N(C)/N=C/c1ccc(OCC(=O)Nc2ccc(OC)cc2)c(OC)c1	none
C/C=C(\C)CN1CCN(c2ccccc2F)CC1	none
Cn1ccnc1C(=O)Cc1ccc([N+](=O)[O-])cc1	none
O=C(c1cc(COc2ccc(F)cc2Cl)on1)N(CCO)Cc1cccs1	none
Cc1cc(-c2nnc(SCC(=O)Nc3nc(-c4ccc(Cl)cc4)cs3)o2)no1	none
